Source: ChEMBL document CHEMBL1124759, “Fluoronaphthyridines and quinolones as antibacterial agents. 2. Synthesis and structure-activity relationships of new 1-tert-butyl 7-substituted derivatives” (J Med Chem, 1990)
Values after ≈ are worked out from the molar mass of the structure shown.

Tests used:
Klebsiella pneumoniae [1] = assay: In vitro minimum inhibitory concentration (MIC) against Klebsiella pneumoniae A 9664 at 37 degrees C for 18 h.; format: functional
Method in brief: (§1)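 Two-fold serial broth dilution in nutrient broth. Inoculum adjusted to 10^6 cfu/mL. Compounds tested from 0.0005 to 250 µg/mL.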

Enterobacter cloacae = assay: In vitro minimum inhibitory concentration (MIC) against Enterobacter cloacae A 9656 at 37 degrees C for 18 h.; format: functional
[2] = Tested for aqueous solubility; details: aqueous medium
Pseudomonas aeruginosa [3] = assay: Efficacy on systematic infections against Pseudomonas aeruginosa A 9843 after oral administration in mice; format: functional; details: read-out: PD50
Method in brief: (§2)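 Mice given compound orally after lethal systemic infection. Read-out is the oral dose protecting 50% of mice from death (PD50), reported in mg/kg.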

Staphylococcus aureus [4] = assay: Efficacy on systematic infections against Staphylococcus aureus A 9537 after oral administration in mice; format: functional; details: read-out: PD50; method in brief: as §2
Pseudomonas aeruginosa [5] = assay: In vitro minimum inhibitory concentration (MIC) against Pseudomonas aeruginosa A 9843 at 37 degrees C for 18 h; format: functional; method in brief: as §1
Serratia marcescens = assay: In vitro minimum inhibitory concentration (MIC) against Serratia marcescens A 20019 at 37 degrees C for 18 hr; format: functional; method in brief: as §1
Morganella morganii = assay: In vitro minimum inhibitory concentration (MIC) against Morganella morganii A 15153 at 37 degrees C for 18 h.; format: functional; method in brief: as §1
Staphylococcus aureus [6] = assay: In vitro minimum inhibitory concentration (MIC) against Staphylococcus aureus Smith A 9537 at 37 degrees C for 18 hr; format: functional; method in brief: as §1
Klebsiella pneumoniae [7] = assay: Efficacy on systematic infections against Klebsiella pneumoniae A 9664 after oral administration in mice; format: functional; details: read-out: PD50; method in brief: as §2
Enterococcus faecalis = assay: In vitro minimum inhibitory concentration (MIC) against Enterococcus faecalis A 9808 at 37 degrees C for 18 h.; format: functional; method in brief: as §1
Enterococcus faecium = assay: In vitro minimum inhibitory concentration (MIC) against Enterococcus faecium A 24885 at 37 degrees C for 18 h.; format: functional; method in brief: as §1
Escherichia coli [8] = assay: In vitro minimum inhibitory concentration (MIC) against Escherichia coli A 15119 at 37 degrees C for 18 h.; format: functional; method in brief: as §1
Pseudomonas aeruginosa [9] = assay: In vitro minimum inhibitory concentration (MIC) against Pseudomonas aeruginosa A 9843 at 37 degree C for 18 h; format: functional; method in brief: as §1
Escherichia coli [10] = assay: Efficacy on systematic infections against Escherichia coli A 15119 after oral administration in mice; format: functional; details: read-out: PD50; method in brief: as §2

CC1CN(c2cc3c(cc2F)c(=O)c(C(=O)O)cn3C(C)(C)C)CCN1 (centres undefined)
MIC (Klebsiella pneumoniae [1]): 0.015 mg/L (≈ 0.0415 µM)
MIC (Enterobacter cloacae): 0.03 mg/L (≈ 0.083 µM)
solubility [2]: 1.56 mg/mL (≈ 4320 µM)
ED50 (Pseudomonas aeruginosa [3]): 25 mg/kg
ED50 (Staphylococcus aureus [4]): 5.4 mg/kg
MIC (Pseudomonas aeruginosa [5]): 1 mg/L (≈ 2.77 µM)
MIC (Serratia marcescens): 0.5 mg/L (≈ 1.38 µM)
MIC (Morganella morganii): 0.5 mg/L (≈ 1.38 µM)
MIC (Staphylococcus aureus [6]): 0.06 mg/L (≈ 0.166 µM)
ED50 (Klebsiella pneumoniae [7]): 5.4 mg/kg
MIC (Enterococcus faecalis): 1 mg/L (≈ 2.77 µM)
MIC (Enterococcus faecium): 4 mg/L (≈ 11.1 µM)
MIC (Escherichia coli [8]): 0.008 mg/L (≈ 0.0221 µM)

CC(C)(C)n1cc(C(=O)O)c(=O)c2cc(F)c(N3C[C@@H]4C[C@H]3CN4)nc21
MIC (Klebsiella pneumoniae [1]): 0.13 mg/L (≈ 0.361 µM)
MIC (Enterobacter cloacae): 0.25 mg/L (≈ 0.694 µM)
ED50 (Pseudomonas aeruginosa [3]): 14 mg/kg
MIC (Pseudomonas aeruginosa [9]): 0.5 mg/L (≈ 1.39 µM)
ED50 (Staphylococcus aureus [4]): 0.5 mg/kg
MIC (Serratia marcescens): 2 mg/L (≈ 5.55 µM)
MIC (Morganella morganii): 0.13 mg/L (≈ 0.361 µM)
MIC (Staphylococcus aureus [6]): 0.13 mg/L (≈ 0.361 µM)
ED50 (Klebsiella pneumoniae [7]): 10.8 mg/kg
ED50 (Escherichia coli [10]): 4 mg/kg
MIC (Enterococcus faecalis): 1 mg/L (≈ 2.77 µM)
MIC (Enterococcus faecium): 4 mg/L (≈ 11.1 µM)
MIC (Escherichia coli [8]): 0.13 mg/L (≈ 0.361 µM)

CNC1CCN(c2nc3c(cc2F)c(=O)c(C(=O)O)cn3C(C)(C)C)C1 (centres undefined)
MIC (Klebsiella pneumoniae [1]): 0.13 mg/L (≈ 0.359 µM)
MIC (Enterobacter cloacae): 0.06 mg/L (≈ 0.166 µM)
MIC (Pseudomonas aeruginosa [9]): 2 mg/L (≈ 5.52 µM)
MIC (Serratia marcescens): 1 mg/L (≈ 2.76 µM)
MIC (Morganella morganii): 0.5 mg/L (≈ 1.38 µM)
MIC (Staphylococcus aureus [6]): 0.06 mg/L (≈ 0.166 µM)
MIC (Enterococcus faecalis): 0.5 mg/L (≈ 1.38 µM)
MIC (Enterococcus faecium): 8 mg/L (≈ 22.1 µM)
MIC (Escherichia coli [8]): 0.06 mg/L (≈ 0.166 µM)

CN1CCN(c2nc3c(cc2F)c(=O)c(C(=O)O)cn3C(C)(C)C)CC1
MIC (Klebsiella pneumoniae [1]): 0.06 mg/L (≈ 0.166 µM)
MIC (Enterobacter cloacae): 0.06 mg/L (≈ 0.166 µM)
MIC (Pseudomonas aeruginosa [5]): 1 mg/L (≈ 2.76 µM)
MIC (Serratia marcescens): 0.25 mg/L (≈ 0.69 µM)
MIC (Morganella morganii): 0.5 mg/L (≈ 1.38 µM)
MIC (Staphylococcus aureus [6]): 0.06 mg/L (≈ 0.166 µM)
MIC (Enterococcus faecalis): 2 mg/L (≈ 5.52 µM)
MIC (Enterococcus faecium): 0.5 mg/L (≈ 1.38 µM)
MIC (Escherichia coli [8]): 0.06 mg/L (≈ 0.166 µM)

CC(C)(C)n1cc(C(=O)O)c(=O)c2cc(F)c(N3C[C@@H](N)[C@H](F)C3)nc21.CS(=O)(=O)O
MIC (Klebsiella pneumoniae [1]): 0.5 mg/L
MIC (Enterobacter cloacae): 0.5 mg/L
MIC (Pseudomonas aeruginosa [9]): 2 mg/L
MIC (Serratia marcescens): 0.5 mg/L
MIC (Morganella morganii): 0.5 mg/L
MIC (Staphylococcus aureus [6]): 0.003 mg/L
MIC (Enterococcus faecalis): 0.25 mg/L
MIC (Enterococcus faecium): 2 mg/L
MIC (Escherichia coli [8]): 0.5 mg/L

CC(C)(C)n1cc(C(=O)O)c(=O)c2cc(F)c(N3CC4CCC3CN4)cc21 (centres undefined)
MIC (Klebsiella pneumoniae [1]): 0.25 mg/L (≈ 0.669 µM)
MIC (Enterobacter cloacae): 0.25 mg/L (≈ 0.669 µM)
MIC (Pseudomonas aeruginosa [9]): 2 mg/L (≈ 5.36 µM)
MIC (Serratia marcescens): 2 mg/L (≈ 5.36 µM)
MIC (Morganella morganii): 1 mg/L (≈ 2.68 µM)
MIC (Staphylococcus aureus [6]): 0.13 mg/L (≈ 0.348 µM)
MIC (Enterococcus faecalis): 1 mg/L (≈ 2.68 µM)
MIC (Enterococcus faecium): 4 mg/L (≈ 10.7 µM)
MIC (Escherichia coli [8]): 0.5 mg/L (≈ 1.34 µM)

CN1C2CCC1CN(c1nc3c(cc1F)c(=O)c(C(=O)O)cn3C(C)(C)C)C2.CS(=O)(=O)O
MIC (Klebsiella pneumoniae [1]): 0.1 mg/L
MIC (Enterobacter cloacae): 0.25 mg/L
MIC (Pseudomonas aeruginosa [9]): 4 mg/L
MIC (Serratia marcescens): 2 mg/L
MIC (Morganella morganii): 2 mg/L
MIC (Staphylococcus aureus [6]): 0.25 mg/L
MIC (Enterococcus faecalis): 2 mg/L
MIC (Enterococcus faecium): 16 mg/L
MIC (Escherichia coli [8]): 0.5 mg/L

CC(C)(C)n1cc(C(=O)O)c(=O)c2cc(F)c(N3C[C@@H]4C[C@H]3CN4)cc21
MIC (Klebsiella pneumoniae [1]): 0.5 mg/L (≈ 1.39 µM)
MIC (Enterobacter cloacae): 0.5 mg/L (≈ 1.39 µM)
ED50 (Pseudomonas aeruginosa [3]): 23 mg/kg
MIC (Pseudomonas aeruginosa [9]): 1 mg/L (≈ 2.78 µM)
ED50 (Staphylococcus aureus [4]): 10 mg/kg
MIC (Serratia marcescens): 2 mg/L (≈ 5.56 µM)
MIC (Morganella morganii): 1 mg/L (≈ 2.78 µM)
MIC (Staphylococcus aureus [6]): 0.25 mg/L (≈ 0.696 µM)
MIC (Enterococcus faecalis): 4 mg/L (≈ 11.1 µM)
MIC (Enterococcus faecium): 16 mg/L (≈ 44.5 µM)
MIC (Escherichia coli [8]): 2 mg/L (≈ 5.56 µM)

CC(C)(C)n1cc(C(=O)O)c(=O)c2cc(F)c(N3CC4CCC(C3)N4)nc21.CS(=O)(=O)O
MIC (Klebsiella pneumoniae [1]): 0.13 mg/L
MIC (Enterobacter cloacae): 0.25 mg/L
MIC (Pseudomonas aeruginosa [9]): 4 mg/L
MIC (Serratia marcescens): 1 mg/L
MIC (Morganella morganii): 0.5 mg/L
MIC (Staphylococcus aureus [6]): 0.06 mg/L
MIC (Enterococcus faecalis): 1 mg/L
MIC (Enterococcus faecium): 4 mg/L
MIC (Escherichia coli [8]): 0.13 mg/L

CC(C)(C)n1cc(C(=O)O)c(=O)c2cc(F)c(N3CC4CCC3CN4)nc21 (centres undefined)
MIC (Klebsiella pneumoniae [1]): 0.13 mg/L (≈ 0.347 µM)
MIC (Enterobacter cloacae): 0.06 mg/L (≈ 0.16 µM)
MIC (Pseudomonas aeruginosa [9]): 1 mg/L (≈ 2.67 µM)
MIC (Serratia marcescens): 1 mg/L (≈ 2.67 µM)
MIC (Morganella morganii): 1 mg/L (≈ 2.67 µM)
MIC (Staphylococcus aureus [6]): 0.03 mg/L (≈ 0.0801 µM)
MIC (Enterococcus faecalis): 0.5 mg/L (≈ 1.34 µM)
MIC (Enterococcus faecium): 2 mg/L (≈ 5.34 µM)
MIC (Escherichia coli [8]): 0.13 mg/L (≈ 0.347 µM)

CC(C)(C)n1cc(C(=O)O)c(=O)c2cc(F)c(N3CCNC(CF)C3)cc21 (centres undefined)
MIC (Klebsiella pneumoniae [1]): 0.13 mg/L (≈ 0.343 µM)
MIC (Enterobacter cloacae): 0.13 mg/L (≈ 0.343 µM)
MIC (Pseudomonas aeruginosa [9]): 4 mg/L (≈ 10.5 µM)
MIC (Serratia marcescens): 1 mg/L (≈ 2.64 µM)
MIC (Morganella morganii): 0.5 mg/L (≈ 1.32 µM)
MIC (Staphylococcus aureus [6]): 0.13 mg/L (≈ 0.343 µM)
MIC (Enterococcus faecalis): 2 mg/L (≈ 5.27 µM)
MIC (Enterococcus faecium): 8 mg/L (≈ 21.1 µM)
MIC (Escherichia coli [8]): 0.25 mg/L (≈ 0.659 µM)

CC(C)(C)n1cc(C(=O)O)c(=O)c2cc(F)c(N3C[C@@H](CN)[C@H](F)C3)nc21.CS(=O)(=O)O
MIC (Klebsiella pneumoniae [1]): 0.13 mg/L
MIC (Enterobacter cloacae): 0.06 mg/L
ED50 (Pseudomonas aeruginosa [3]): 18 mg/kg
MIC (Pseudomonas aeruginosa [9]): 0.5 mg/L
ED50 (Staphylococcus aureus [4]): 0.8 mg/kg
MIC (Serratia marcescens): 1 mg/L
MIC (Morganella morganii): 0.5 mg/L
MIC (Staphylococcus aureus [6]): 0.004 mg/L
MIC (Enterococcus faecalis): 0.03 mg/L
MIC (Enterococcus faecium): 0.25 mg/L
MIC (Escherichia coli [8]): 0.06 mg/L

CC(C)(C)n1cc(C(=O)O)c(=O)c2cc(F)c(N3C4CCC3CNC4)nc21.CS(=O)(=O)O
MIC (Klebsiella pneumoniae [1]): 0.13 mg/L
MIC (Enterobacter cloacae): 0.25 mg/L
MIC (Pseudomonas aeruginosa [9]): 2 mg/L
MIC (Serratia marcescens): 0.5 mg/L
MIC (Morganella morganii): 0.5 mg/L
MIC (Staphylococcus aureus [6]): 0.06 mg/L
MIC (Enterococcus faecalis): 0.5 mg/L
MIC (Enterococcus faecium): 4 mg/L
MIC (Escherichia coli [8]): 0.06 mg/L
